The text below walks through data of ChEMBL document CHEMBL4229449, “Synthesis and antimicrobial studies of hydrazone derivatives of 4-[3-(2,4-difluorophenyl)-4-formyl-1H-pyrazol-1-yl]benzoic acid and 4-[3-(3,4-difluorophenyl)-4-formyl-1H-pyrazol-1-yl]benzoic acid” (Bioorg Med Chem Lett, 2018).

One series concerns Klebsiella aerogenes. Description: Antimicrobial activity against Enterobacter aerogenes by broth microdilution method. In kind it is functional, organism-based. (In general: In broth dilution the organism is exposed to a series of concentrations in liquid medium.)
A further series deals with Bacillus subtilis. Description: Antimicrobial activity against Bacillus subtilis by broth microdilution method. In kind it is functional.
The next series has as its system Pseudomonas aeruginosa. Description: Antimicrobial activity against Pseudomonas aeruginosa by broth microdilution method. In kind it is functional, organism-based.
Series [1] concerns Staphylococcus aureus. Put plainly: Antimicrobial activity against methicillin-resistant Staphylococcus aureus by broth microdilution method. In kind it is functional.
The subject of series [2] is Staphylococcus aureus. Description: Antimicrobial activity against Staphylococcus aureus by broth microdilution method. It counts as functional.
The subject of another series is Acinetobacter baumannii. Put plainly: Antimicrobial activity against Acinetobacter baumannii by broth microdilution method. In kind it is functional.
Series [3] deals with HEK293. Description: Cytotoxicity against human HEK293 cells assessed as reduction in cell viability at 25 to 50 ug/ml after 24 hrs by resazurin dye based method. The note with it: hek293, 24 h. In a few lines:
(§1)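 HEK-293 human embryonic kidney cells were exposed to test compounds at 25 and 50 μg/mL and incubated for 24 h. Growth inhibition was read by resazurin assay and expressed as percent cell viability.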

Series [4] has as its system HEK293. Description: Cytotoxicity against human HEK293 cells assessed as reduction in cell viability at 50 ug/ml after 24 hrs by resazurin dye based method. The note with it: hek293, 24 h. In a few lines:
as §1

For series [5], the system named is Panel NCI-60 (60 carcinoma cell lines). Put plainly: Cytotoxicity against human NCI60 cells assessed as reduction in cell viability at 10 uM after 24 hrs by resazurin dye based method. A general note: Resazurin is reduced to fluorescent resorufin, in cell work by metabolically active cells.

Converted amounts (≈) assume the structure as drawn. The source made the active and inactive calls. The rule behind the calls is not given here. Where only a bound is given, the exact number is not on record here.

The MIC is the lowest concentration that inhibits growth of the organism. With `CN1CCN(/N=C/c2cn(-c3ccc(C(=O)O)cc3)nc2-c2ccc(F)cc2F)CC1`, the MIC result with Klebsiella aerogenes, in the series on Bacillus subtilis, in the series on Pseudomonas aeruginosa, in the series on Staphylococcus aureus [1], in the series with Staphylococcus aureus [2] and in the series with Acinetobacter baumannii was “inactive” each time.

With `O=C(O)c1ccc(-n2cc(/C=N/Nc3cc(F)ccc3F)c(-c3ccc(F)c(F)c3)n2)cc1`, the MIC entry with Klebsiella aerogenes, in the series on Pseudomonas aeruginosa, with Staphylococcus aureus [1] and with Staphylococcus aureus [2] was “inactive” throughout. Besides, the MIC with Bacillus subtilis stood at 3.12 µg/mL (≈ 6.88 µM); in the series on Acinetobacter baumannii, 6.25 µg/mL (≈ 13.8 µM). The figures for the Activity result (in the series on HEK293 [3]; in the series on HEK293 [4]; in series [5]) were “Non-Toxic”, 69% and “Non-Toxic”, respectively.

Take `O=C(O)c1ccc(-n2cc(/C=N/Nc3cccc(F)c3)c(-c3ccc(F)c(F)c3)n2)cc1`: the MIC entry in the series with Klebsiella aerogenes and in the series with Pseudomonas aeruginosa was “inactive” each time. Further, the MIC was 12.5 µg/mL (≈ 28.6 µM) against Bacillus subtilis, 12.5 µg/mL (≈ 28.6 µM) against Staphylococcus aureus [1], 12.5 µg/mL (≈ 28.6 µM) with Staphylococcus aureus [2] and 6.25 µg/mL (≈ 14.3 µM) with Acinetobacter baumannii. The Activity result in the series with HEK293 [3] is listed as “Non-Toxic”; with HEK293 [4] it was more than 80%; in [5], “Non-Toxic”.

With `O=C(O)c1ccc(-n2cc(/C=N/Nc3c(F)c(F)cc(F)c3F)c(-c3ccc(F)c(F)c3)n2)cc1`, the MIC entry in the series on Klebsiella aerogenes, in the series with Pseudomonas aeruginosa and with Acinetobacter baumannii was “inactive” each time. The values for the MIC against Bacillus subtilis, with Staphylococcus aureus [1] and with Staphylococcus aureus [2] were 6.25 µg/mL (≈ 12.7 µM), 12.5 µg/mL (≈ 25.5 µM) and 12.5 µg/mL (≈ 25.5 µM), respectively.

Take `O=C(O)c1ccc(-n2cc(/C=N/Nc3cccc(F)c3)c(-c3ccc(F)cc3F)n2)cc1`: the MIC entry in the series on Klebsiella aerogenes and with Pseudomonas aeruginosa was “inactive” in each case. The MIC is 12.5 µg/mL (≈ 28.6 µM) against Bacillus subtilis, 25 µg/mL (≈ 57.3 µM) in the series with Staphylococcus aureus [1], 25 µg/mL (≈ 57.3 µM) in the series with Staphylococcus aureus [2] and 6.25 µg/mL (≈ 14.3 µM) in the series on Acinetobacter baumannii. Also, the Activity entry in the series with HEK293 [3] is given as “Non-Toxic”; in the series on HEK293 [4] it was more than 80%; in series [5], “Non-Toxic”.

As to `O=C(O)c1ccc(-n2cc(/C=N/Nc3cccc(C(=O)O)c3)c(-c3ccc(F)cc3F)n2)cc1`, the MIC entry in the series on Klebsiella aerogenes, with Bacillus subtilis, in the series with Pseudomonas aeruginosa, in the series on Staphylococcus aureus [1], in the series with Staphylococcus aureus [2] and with Acinetobacter baumannii was “inactive” each time.

`O=C(O)c1ccc(-n2cc(/C=N/Nc3ccc([N+](=O)[O-])cc3)c(-c3ccc(F)c(F)c3)n2)cc1`: the MIC entry with Klebsiella aerogenes, in the series on Bacillus subtilis, in the series on Pseudomonas aeruginosa, in the series on Staphylococcus aureus [1], with Staphylococcus aureus [2] and in the series on Acinetobacter baumannii was “inactive” in each case.

Regarding `O=C(O)c1ccc(-n2cc(/C=N/Nc3c(F)c(F)c(F)c(F)c3F)c(-c3ccc(F)cc3F)n2)cc1`, the MIC entry in the series with Klebsiella aerogenes, in the series with Bacillus subtilis, in the series on Pseudomonas aeruginosa, in the series on Staphylococcus aureus [1], with Staphylococcus aureus [2] and in the series with Acinetobacter baumannii was “inactive” in each case.

In the case of `O=C(O)c1ccc(-n2cc(/C=N/Nc3ccc(F)cc3)c(-c3ccc(F)c(F)c3)n2)cc1`, the MIC entry in the series with Klebsiella aerogenes and in the series with Pseudomonas aeruginosa was “inactive” throughout. For the same compound, the MIC in the series with Bacillus subtilis was 25 µg/mL (≈ 57.3 µM); with Staphylococcus aureus [1], 25 µg/mL (≈ 57.3 µM); in the series on Staphylococcus aureus [2], 25 µg/mL (≈ 57.3 µM); against Acinetobacter baumannii, 6.25 µg/mL (≈ 14.3 µM). The figures for the Activity result (in the series with HEK293 [3]; in the series on HEK293 [4]; in series [5]) were “Non-Toxic”, more than 80% and “Non-Toxic”, respectively.

Turning to `O=C(O)c1ccc(-n2cc(/C=N/Nc3ccccc3F)c(-c3ccc(F)c(F)c3)n2)cc1`, the MIC result in the series on Klebsiella aerogenes and in the series with Pseudomonas aeruginosa was “inactive” throughout. For the same compound, the MIC against Bacillus subtilis was 12.5 µg/mL (≈ 28.6 µM); against Staphylococcus aureus [1] it was 12.5 µg/mL (≈ 28.6 µM); against Staphylococcus aureus [2], 12.5 µg/mL (≈ 28.6 µM); in the series with Acinetobacter baumannii, 6.25 µg/mL (≈ 14.3 µM). Moreover, the Activity result with HEK293 [3] is listed as “Non-Toxic”; with HEK293 [4], more than 80%; in series [5], “Non-Toxic”.

As for `O=C(O)c1ccc(N/N=C/c2cn(-c3ccc(C(=O)O)cc3)nc2-c2ccc(F)c(F)c2)cc1`, the MIC entry in the series on Klebsiella aerogenes, in the series with Bacillus subtilis, in the series with Pseudomonas aeruginosa, in the series on Staphylococcus aureus [1], in the series with Staphylococcus aureus [2] and with Acinetobacter baumannii was “inactive” in each case.

On to `CN[C@H](CC(C)C)C(=O)N[C@H]1C(=O)N[C@@H](CC(N)=O)C(=O)N[C@H]2C(=O)N[C@H]3C(=O)N[C@H](C(=O)N[C@H](C(=O)O)c4cc(O)cc(O)c4-c4cc3ccc4O)[C@H](O)c3ccc(c(Cl)c3)Oc3cc2cc(c3O[C@@H]2O[C@H](CO)[C@@H](O)[C@H](O)[C@H]2O[C@H]2C[C@](C)(N)[C@H](O)[C@H](C)O2)Oc2ccc(cc2Cl)[C@H]1O` [VANCOMYCIN], for which the MIC in the series with Staphylococcus aureus [1] was found to be 12.5 µg/mL (≈ 8.63 µM); against Staphylococcus aureus [2], 6.25 µg/mL (≈ 4.31 µM).

In the case of `O=C(O)c1ccc(-n2cc(/C=N/Nc3ccccc3)c(-c3ccc(F)cc3F)n2)cc1`, the MIC result in the series with Klebsiella aerogenes and in the series with Pseudomonas aeruginosa was “inactive” throughout. The MIC in the series with Bacillus subtilis, against Staphylococcus aureus [1], in the series on Staphylococcus aureus [2] and in the series with Acinetobacter baumannii was 25 µg/mL (≈ 59.8 µM) each time. Further, the Activity result was “Non-Toxic” with HEK293 [3], more than 80% in the series on HEK293 [4] and “Non-Toxic” in series [5].

As for `O=C(O)c1ccc(-n2cc(/C=N/Nc3ccc(Cl)cc3)c(-c3ccc(F)c(F)c3)n2)cc1`, the MIC entry with Klebsiella aerogenes and in the series on Pseudomonas aeruginosa was “inactive” in each case. Further, the MIC in the series with Bacillus subtilis was 6.25 µg/mL (≈ 13.8 µM); in the series with Staphylococcus aureus [1] it was 6.25 µg/mL (≈ 13.8 µM); in the series with Staphylococcus aureus [2], 6.25 µg/mL (≈ 13.8 µM); in the series on Acinetobacter baumannii, 1.56 µg/mL (≈ 3.44 µM). For the same compound, the Activity result was “Non-Toxic” in the series on HEK293 [3], more than 80% in the series with HEK293 [4] and “Non-Toxic” in series [5].

`O=C(O)c1cn(C2CC2)c2cc(N3CCNCC3)c(F)cc2c1=O` [CIPROFLOXACIN] returned an MIC in the series with Bacillus subtilis of 1.56 µg/mL (≈ 4.71 µM).

For the compound `O=C(O)c1ccc(-n2cc(/C=N/Nc3c(F)c(F)cc(F)c3F)c(-c3ccc(F)cc3F)n2)cc1`, the MIC entry in the series on Klebsiella aerogenes, in the series with Bacillus subtilis, in the series with Pseudomonas aeruginosa, with Staphylococcus aureus [1], in the series on Staphylococcus aureus [2] and in the series with Acinetobacter baumannii was “inactive” in each case.

Turning to `O=C(O)c1ccc(-n2cc(/C=N/Nc3ccc(F)cc3)c(-c3ccc(F)cc3F)n2)cc1`, the MIC result in the series with Klebsiella aerogenes and with Pseudomonas aeruginosa was “inactive” in each case. Moreover, the MIC with Bacillus subtilis was 6.25 µg/mL (≈ 14.3 µM); in the series with Staphylococcus aureus [1] it was 25 µg/mL (≈ 57.3 µM); in the series with Staphylococcus aureus [2], 25 µg/mL (≈ 57.3 µM); in the series on Acinetobacter baumannii, 6.25 µg/mL (≈ 14.3 µM).

Take `O=C(O)c1ccc(N/N=C/c2cn(-c3ccc(C(=O)O)cc3)nc2-c2ccc(F)cc2F)cc1`: the MIC result with Klebsiella aerogenes, with Bacillus subtilis, in the series on Pseudomonas aeruginosa, with Staphylococcus aureus [1], with Staphylococcus aureus [2] and in the series with Acinetobacter baumannii was “inactive” in each case.

Turning to `CN1CCN(/N=C/c2cn(-c3ccc(C(=O)O)cc3)nc2-c2ccc(F)c(F)c2)CC1`, the MIC result in the series on Klebsiella aerogenes, in the series with Bacillus subtilis, in the series with Pseudomonas aeruginosa, with Staphylococcus aureus [1], with Staphylococcus aureus [2] and with Acinetobacter baumannii was “inactive” each time.

Consider `O=C(O)c1ccc(-n2cc(/C=N/Nc3cc(F)ccc3F)c(-c3ccc(F)cc3F)n2)cc1`, for which the MIC entry in the series with Klebsiella aerogenes and with Pseudomonas aeruginosa was “inactive” in each case. The MIC was 3.12 µg/mL (≈ 6.87 µM) in the series with Bacillus subtilis, 12.5 µg/mL (≈ 27.5 µM) in the series with Staphylococcus aureus [1], 12.5 µg/mL (≈ 27.5 µM) in the series on Staphylococcus aureus [2] and 12.5 µg/mL (≈ 27.5 µM) against Acinetobacter baumannii.

Take `O=C(O)c1ccc(-n2cc(/C=N/Nc3ccccc3F)c(-c3ccc(F)cc3F)n2)cc1`: the MIC result with Klebsiella aerogenes and in the series on Pseudomonas aeruginosa was “inactive” in each case. For the same compound, the MIC was found to be 12.5 µg/mL (≈ 28.6 µM) in the series with Bacillus subtilis, 25 µg/mL (≈ 57.3 µM) in the series on Staphylococcus aureus [1], 25 µg/mL (≈ 57.3 µM) against Staphylococcus aureus [2] and 12.5 µg/mL (≈ 28.6 µM) with Acinetobacter baumannii. In addition, the Activity result is recorded as “Non-Toxic” with HEK293 [3], more than 80% with HEK293 [4] and “Non-Toxic” in series [5].

`O=C(O)c1ccc(-n2cc(/C=N/N3CCCCC3)c(-c3ccc(F)cc3F)n2)cc1`: the MIC entry with Klebsiella aerogenes, in the series on Bacillus subtilis, with Pseudomonas aeruginosa, in the series with Staphylococcus aureus [1], in the series with Staphylococcus aureus [2] and in the series with Acinetobacter baumannii was “inactive” in each case.

For the compound `O=C(O)c1ccc(-n2cc(/C=N/Nc3ccccc3)c(-c3ccc(F)c(F)c3)n2)cc1`, the MIC entry with Klebsiella aerogenes and in the series with Pseudomonas aeruginosa was “inactive” throughout. For the same compound, the MIC with Bacillus subtilis came out at 25 µg/mL (≈ 59.8 µM); with Staphylococcus aureus [1], 25 µg/mL (≈ 59.8 µM); in the series with Staphylococcus aureus [2], 25 µg/mL (≈ 59.8 µM); with Acinetobacter baumannii it was 6.25 µg/mL (≈ 14.9 µM). The figures for the Activity entry (in the series on HEK293 [3]; in the series on HEK293 [4]; in series [5]) were “Non-Toxic”, more than 80% and “Non-Toxic”, respectively.

`O=C(O)c1ccc(-n2cc(/C=N/Nc3ccc([N+](=O)[O-])cc3)c(-c3ccc(F)cc3F)n2)cc1`: the MIC entry in the series on Klebsiella aerogenes, in the series with Bacillus subtilis, in the series on Pseudomonas aeruginosa, in the series with Staphylococcus aureus [1], in the series with Staphylococcus aureus [2] and in the series with Acinetobacter baumannii was “inactive” each time.

On to COLISTIN, for which the MIC with Klebsiella aerogenes stood at 0.39 µg/mL; with Pseudomonas aeruginosa, 0.78 µg/mL; in the series with Acinetobacter baumannii, 12.5 µg/mL.
